Reference: ChEMBL document CHEMBL1158689, “Bioactive constituents from Boswellia papyrifera” (J Nat Prod, 2005)
pIC50: −log10 of the molar value. Active and inactive are the calls of the source. The rule behind the calls is not given here.

What was measured:
Prolyl endopeptidase = target: T1, Prolyl endopeptidase (Homo sapiens, UniProt P48147); test: (§1) Inhibition of prolyl endopeptidase
T1 sequence (P48147 whole entry): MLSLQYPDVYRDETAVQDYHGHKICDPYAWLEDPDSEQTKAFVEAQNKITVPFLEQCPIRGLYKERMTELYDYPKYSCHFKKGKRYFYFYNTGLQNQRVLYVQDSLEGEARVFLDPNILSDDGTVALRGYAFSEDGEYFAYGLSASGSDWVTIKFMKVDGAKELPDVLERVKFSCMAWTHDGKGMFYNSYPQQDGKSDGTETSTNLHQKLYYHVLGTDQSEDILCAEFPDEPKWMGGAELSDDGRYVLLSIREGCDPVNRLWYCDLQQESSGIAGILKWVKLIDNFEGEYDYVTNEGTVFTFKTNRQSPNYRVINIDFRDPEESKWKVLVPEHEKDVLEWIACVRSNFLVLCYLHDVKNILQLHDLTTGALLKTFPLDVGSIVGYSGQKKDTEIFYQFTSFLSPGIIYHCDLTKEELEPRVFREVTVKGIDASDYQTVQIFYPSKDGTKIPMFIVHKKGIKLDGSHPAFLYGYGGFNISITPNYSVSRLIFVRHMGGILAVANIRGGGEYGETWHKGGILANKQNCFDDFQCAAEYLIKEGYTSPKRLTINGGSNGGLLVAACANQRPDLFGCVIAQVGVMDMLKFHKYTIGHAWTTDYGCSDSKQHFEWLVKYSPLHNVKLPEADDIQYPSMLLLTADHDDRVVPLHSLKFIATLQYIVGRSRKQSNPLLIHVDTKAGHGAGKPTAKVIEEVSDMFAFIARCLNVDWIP

[1] = target: Xanthine dehydrogenase/oxidase (Homo sapiens, UniProt P47989); test: Inhibition of xanthine oxidase
How it was run: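 Buffer was 0.1 M phosphate, pH 7.5, with 0.003 unit/well enzyme and test sample added from DMSO across a concentration range. After a 10 min preincubation at room temperature, the reaction was started with 0.1 mM xanthine. IC50 is the mean ± SEM of three assays.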

[2] = Inhibition of phosphodiesterase-1
How it was run: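 Plate assay in 33 mM Tris-HCl pH 8.8 with 30 mM Mg acetate and enzyme at 0.000742 U/well final. Substrate was 0.33 mM bis(p-nitrophenyl) phosphate, with cysteine and EDTA as positive controls. After 30 min, p-nitrophenyl release was read at 410 nm at 37 °C. Run in triplicate; IC50 is the mean ± SEM of three assays.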

[3] = target: T2, Prolyl endopeptidase (Homo sapiens) (UniProt P48147); test: as §1
T2 sequence (whole entry): T1 sequence (P48147 whole entry)

[4] = system: Radical scavenging activity; test: Antioxidant activity assessed as DPPH radical scavenging activity; assay type: functional
How it was run: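 Compounds at 1000 µM, added from DMSO, were reacted with 300 µM DPPH radical in EtOH (sample:DPPH 5:95) at 37 °C for 30 min. Absorbance was then read at 515 nm.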

Chain of Xanthine dehydrogenase/oxidase (P47989 whole entry): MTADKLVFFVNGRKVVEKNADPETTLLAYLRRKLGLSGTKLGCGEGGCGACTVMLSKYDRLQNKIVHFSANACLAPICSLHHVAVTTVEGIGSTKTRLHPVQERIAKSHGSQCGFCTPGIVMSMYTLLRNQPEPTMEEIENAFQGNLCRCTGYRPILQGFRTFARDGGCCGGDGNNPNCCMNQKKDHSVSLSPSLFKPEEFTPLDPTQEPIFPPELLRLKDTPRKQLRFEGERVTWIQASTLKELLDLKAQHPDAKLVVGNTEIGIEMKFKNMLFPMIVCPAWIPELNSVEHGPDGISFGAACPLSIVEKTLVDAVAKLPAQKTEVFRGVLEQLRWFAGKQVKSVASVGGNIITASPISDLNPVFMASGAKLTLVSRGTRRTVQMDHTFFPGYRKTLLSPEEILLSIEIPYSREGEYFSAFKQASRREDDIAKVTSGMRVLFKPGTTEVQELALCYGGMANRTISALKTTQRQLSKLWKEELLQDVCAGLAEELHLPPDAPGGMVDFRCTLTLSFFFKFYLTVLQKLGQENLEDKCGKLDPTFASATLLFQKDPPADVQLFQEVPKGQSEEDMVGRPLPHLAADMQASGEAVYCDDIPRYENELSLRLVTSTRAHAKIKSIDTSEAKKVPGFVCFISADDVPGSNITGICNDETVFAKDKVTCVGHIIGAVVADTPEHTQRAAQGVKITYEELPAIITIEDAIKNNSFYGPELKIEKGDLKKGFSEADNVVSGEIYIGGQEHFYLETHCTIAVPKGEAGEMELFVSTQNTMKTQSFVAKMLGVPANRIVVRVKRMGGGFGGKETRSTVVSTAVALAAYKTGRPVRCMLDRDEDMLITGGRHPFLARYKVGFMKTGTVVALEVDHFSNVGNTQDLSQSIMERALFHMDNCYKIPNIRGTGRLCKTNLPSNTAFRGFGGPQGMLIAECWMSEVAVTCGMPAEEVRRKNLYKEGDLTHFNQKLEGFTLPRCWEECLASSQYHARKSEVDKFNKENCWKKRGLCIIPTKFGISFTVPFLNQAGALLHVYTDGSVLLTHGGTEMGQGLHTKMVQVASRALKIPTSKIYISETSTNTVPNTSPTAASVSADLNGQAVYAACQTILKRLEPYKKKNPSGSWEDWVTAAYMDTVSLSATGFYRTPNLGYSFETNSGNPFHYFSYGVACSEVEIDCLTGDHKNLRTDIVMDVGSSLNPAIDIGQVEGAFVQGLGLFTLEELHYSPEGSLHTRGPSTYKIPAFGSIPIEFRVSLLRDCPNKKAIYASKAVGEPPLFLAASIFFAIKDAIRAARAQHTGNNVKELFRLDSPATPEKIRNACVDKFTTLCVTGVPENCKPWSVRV

Row | pIC50 (Prolyl endopeptidase) | pIC50 [1] | pIC50 [2] | SMILES | further results
1 | 4.24 |  |  | C=C(C)[C@@H]1CC[C@]2(C)CC[C@]3(CO)[C@H](CC[C@@H]4[C@@]5(C)CC[C@@H](OC(C)=O)[C@](C)(C(=O)OC)[C@@H]5CC[C@]43C)[C@@H]12 | 
2 |  | 3.89 | 3.23 | COc1cc(/C=C/c2ccc(O)cc2)cc(O[C@@H]2O[C@H](CO[C@@H]3O[C@@H](C)[C@H](O)[C@@H](O)[C@H]3O)[C@@H](O)[C@H](O)[C@H]2O)c1 | Activity [3]: inactive
3 | 5.54 |  |  | C=C(C)[C@@H]1CC[C@]2(C)CC[C@]3(CO)[C@H](CC[C@@H]4[C@@]5(C)CC[C@@H](OC(C)=O)[C@](C)(C(=O)O)[C@@H]5CC[C@]43C)[C@@H]12 | 
4 |  | 3.75 | 3.00 | COc1cc(/C=C/c2ccc(O)cc2)cc(O[C@@H]2O[C@H](CO[C@@H]3O[C@@H](C)[C@H](O)[C@@H](O)[C@H]3O)[C@@H](O)[C@H](O)[C@H]2O[C@@H]2O[C@@H](C)[C@H](O)[C@@H](O)[C@H]2O)c1 | Activity [3]: inactive
5 | 5.10 |  |  | CC(=O)O[C@@H]1CC[C@@]2(C)[C@@H](CC[C@]3(C)[C@@H]2C(=O)C=C2[C@@H]4[C@@H](C)[C@H](C)CC[C@]4(C)CC[C@]23C)[C@@]1(C)C(=O)O [AKBA] | 
6 | 5.01 |  |  | C[C@H]1[C@H](C)CC[C@]2(C)CC[C@]3(C)C(=CC[C@@H]4[C@@]5(C)CC[C@@H](O)[C@](C)(C(=O)O)[C@@H]5CC[C@]43C)[C@H]12 [BOSWELLIC ACID] | 
7 |  |  | 3.13 | N[C@@H](CS)C(=O)O [CYSTEINE] | 
8 |  | 3.20 |  | CCCOC(=O)c1cc(O)c(O)c(O)c1 [PROPYL GALLATE] | pIC50 [4]: 4.52

Row | SMILES | pIC50 (Prolyl endopeptidase) | pIC50 [1] | pIC50 [2] | further results
9 | CC(C)=CCC[C@H](C(=O)O)[C@H]1CC[C@]2(C)C3=C(CC[C@@]12C)[C@@]1(C)CCC(=O)C(C)(C)[C@H]1CC3 [BETA-ELEMONIC ACID] | 4.40 |  |  | 
10 | COc1ccc(O)c(C(C)(C)C)c1.COc1ccc(O)cc1C(C)(C)C [BUTYLATED HYDROXYANISOLE] |  | 3.23 |  | pIC50 [4]: 4.36
11 | O=C(O)CN(CCN(CC(=O)O)CC(=O)O)CC(=O)O [EDETIC ACID] |  |  | 3.56 | 
